From PMC5689172 (Biochemistry and Biophysics Reports, 2016)
Values after ≈ are worked out from the molar mass of the structure shown. Where two headings read alike, the source gives them in different places.

Experiments:
[1] = system: S. epidermidis ATCC 12228; assay: Antimicrobial activity, agar dilution method; format: cell-based; conditions: Staphylococcus epidermidis, ATCC12228
Outline: (§1)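 Test compound in DMSO, mixed with Mueller–Hinton broth, two-fold serially diluted, and incorporated into MH agar at final 0.25–256 μg/mL. Agar with 0.5% DMSO served as reagent control. Organisms were grown overnight in MH broth at 37 °C, diluted in normal saline to 0.5 McFarland (1.5×10⁸ CFU/mL), and inoculated onto plates. Plates were incubated at 37 °C for 24–48 h, then MIC was recorded.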

[2] = system: S. marcescens ATCC 8100; assay: Antimicrobial activity, agar dilution method; format: cell-based; conditions: Serratia marcescens, ATCC8100
Outline: as §1

[3] = system: S. dysenteriae; assay: Antimicrobial activity, agar dilution method; format: cell-based; conditions: Shigella dysenteriae
Outline: as §1

[4] = system: M. morganii; assay: Antimicrobial activity, agar dilution method; format: cell-based; conditions: Morganella morganii
Outline: as §1

[5] = system: K. pneumoniae ATCC 700603; assay: Antimicrobial activity, agar dilution method; format: cell-based; conditions: Klebsiella pneumoniae, ATCC700603
Outline: as §1

[6] = system: S. putrefaciens ATCC 8071; assay: Antimicrobial activity, agar dilution method; format: cell-based; conditions: Shewanella putrefaciens, ATCC8071
Outline: as §1

[7] = system: twenty-seven strains of microorganisms; format: cell-based; conditions: Saccharomyces cerevisiae
Outline: as §1

[8] = system: P. aeruginosa ATCC 27853; assay: Antimicrobial activity, agar dilution method; format: cell-based, Pseudomonas aeruginosa
Outline: as §1

[9] = system: B. cereus; assay: Antimicrobial activity, agar dilution method; format: cell-based; conditions: Bacillus cereus
Outline: as §1

[10] = system: M. luteus ATCC 10240; assay: Antimicrobial activity, agar dilution method; format: cell-based; conditions: Micrococcus luteus, ATCC10240
Outline: as §1

[11] = system: A. hydrophila; assay: Antimicrobial activity, agar dilution method; format: cell-based; conditions: Aeromonas hydrophila
Outline: as §1

[12] = system: S. Choleraesuis ATCC 10708; assay: Antimicrobial activity, agar dilution method; format: cell-based; conditions: Salmonella enterica, ATCC10708|CHOLERAESUIS
Outline: as §1

[13] = system: B. subtilis ATCC 6633; assay: Antimicrobial activity, agar dilution method; format: cell-based; conditions: Bacillus subtilis, ATCC6633
Outline: as §1

[14] = system: Gram-positive bacteria; assay: Antimicrobial activity, agar dilution method, summarised over the group; format: cell-based
Outline: as §1

[15] = system: S. aureus ATCC 29213; assay: Antimicrobial activity, agar dilution method; format: cell-based; conditions: Staphylococcus aureus, ATCC29213
Outline: as §1

[16] = system: E. faecalis ATCC 33186; assay: Antimicrobial activity, agar dilution method; format: cell-based; conditions: Enterococcus faecalis, ATCC33186
Outline: as §1

[17] = system: P. stutzeri ATCC 17587; assay: Antimicrobial activity, agar dilution method; format: cell-based, Pseudomonas stutzeri; conditions: Stutzerimonas stutzeri, ATCC17587
Outline: as §1

[18] = system: C. albicans ATCC 90028; assay: Antimicrobial activity, agar dilution method; format: cell-based; conditions: Candida albicans, ATCC90028
Outline: as §1

[19] = system: S. cerevisiae ATCC 2601; assay: Antimicrobial activity, agar dilution method; format: cell-based; conditions: Saccharomyces cerevisiae, ATCC2601
Outline: as §1

[20] = system: A. xylosoxidans ATCC 27061; assay: Antimicrobial activity, agar dilution method; format: cell-based; conditions: Achromobacter xylosoxidans, ATCC27061
Outline: as §1

[21] = system: S. aureus ATCC 25923; assay: Antimicrobial activity, agar dilution method; format: cell-based; conditions: Staphylococcus aureus, ATCC25923
Outline: as §1

[22] = system: L. monocytogenes; assay: Antimicrobial activity, agar dilution method; format: cell-based; conditions: Listeria monocytogenes
Outline: as §1

[23] = system: E. faecalis ATCC 29212; assay: Antimicrobial activity, agar dilution method; format: cell-based; conditions: Enterococcus faecalis, ATCC29212
Outline: as §1

[24] = system: S. Typhimurium ATCC 13311; assay: Antimicrobial activity, agar dilution method; format: cell-based; conditions: Salmonella enterica, ATCC13311|TYPHIMURIUM
Outline: as §1

[25] = read-out: SOD (superoxide dismutase) activity IC50; cited from earlier work
[26] = Antioxidant activity, DPPH radical scavenging assay; format: biochemical; conditions: read-out: RSA IC50, 30 min, 517 nm
Outline: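 Sample solution (test compound, 1 mg/mL in DMSO) was mixed with 0.1 mM DPPH in methanol and kept 30 min in the dark. Absorbance was read at 517 nm. Radical scavenging activity (%) = [1 − Abs(sample)/Abs(control)] × 100. α-Tocopherol was the positive control.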

[27] = system: S. Enteritidis; assay: Antimicrobial activity, agar dilution method; format: cell-based; conditions: Salmonella enterica
Outline: as §1

[28] = system: C. diphtheriae NCTC 10356; assay: Antimicrobial activity, agar dilution method; format: cell-based; conditions: Corynebacterium diphtheriae, NCTC10356
Outline: as §1

[29] = system: C. freundii; assay: Antimicrobial activity, agar dilution method; format: cell-based; conditions: Citrobacter freundii
Outline: as §1

[30] = system: Gram-negative bacteria; assay: Antimicrobial activity, agar dilution method, summarised over the group; format: cell-based
Outline: as §1

[31] = system: MRC-5 cell line; conditions: read-out: Cytotoxicity IC50; MRC-5 cells, MTT; cited from earlier work
[32] = system: E. coli ATCC 25922; assay: Antimicrobial activity, agar dilution method; format: cell-based; conditions: Escherichia coli, ATCC25922
Outline: as §1

[33] = system: P. shigelloides; assay: Antimicrobial activity, agar dilution method; format: cell-based; conditions: Plesiomonas shigelloides
[34] = Pseudomonas aeruginosa, ATCC27853

`Oc1cccc2cccnc12` [8HQ (1), 8-Hydroxyquinoline] gave an MIC [1] of 6.89 µM (≈ 1 µg/mL), an MIC [2] of 220 µM (≈ 32 µg/mL) and an MIC [3] of 220 µM (≈ 32 µg/mL). The MIC [4] was 882 µM (≈ 128 µg/mL), the MIC [5] was 882 µM (≈ 128 µg/mL) and the MIC [6] was 220 µM (≈ 32 µg/mL). For the same compound, the MIC [7] was 3.44 to 13.8 µM (≈ 0.499 to 2 µg/mL), the MIC ([8]; P. aeruginosa ATCC 27853, agar dilution) was greater than 1763.57 µM and the MIC [8, 34] was greater than 1760 µM. It also gave an MIC [9] of 13.8 µM (≈ 2 µg/mL), an MIC [10] of 13.8 µM (≈ 2 µg/mL) and an MIC [11] of 110 µM (≈ 16 µg/mL). For the same compound, the MIC [12] was 882 µM (≈ 128 µg/mL), the MIC [13] was 6.89 µM (≈ 1 µg/mL) and the MIC [14] was 3.44 to 13.8 µM (≈ 0.499 to 2 µg/mL). The MIC [15] was 6.89 µM (≈ 1 µg/mL), the MIC [16] was 13.8 µM (≈ 2 µg/mL) and the MIC [17] was 220 µM (≈ 32 µg/mL). For the same compound, the MIC [18] was 13.8 µM (≈ 2 µg/mL), the MIC [19] was 13.8 µM (≈ 2 µg/mL) and the MIC [20] was 55.1 µM (≈ 8 µg/mL). It also gave an MIC [21] of 6.89 µM (≈ 1 µg/mL), an MIC [22] of 3.44 µM (≈ 0.499 µg/mL) and an MIC [23] of 13.8 µM (≈ 2 µg/mL). For the same compound, the MIC [24] was 220 µM (≈ 32 µg/mL), the IC50 [25] was 91.8 µM and the IC50 [26] was 615 µM. For the same compound, the MIC [27] was 882 µM (≈ 128 µg/mL), the MIC [28] was 13.8 µM (≈ 2 µg/mL) and the MIC [29] was 220 µM (≈ 32 µg/mL). The MIC [30] was 110 to 882 µM (≈ 16 to 128 µg/mL), the MIC [30, 34] was 13.8 to 882 µM (≈ 2 to 128 µg/mL) and the IC50 [31] was 6.27 µM. It also gave an MIC [32] of 220 µM (≈ 32 µg/mL) and an MIC [33] of 13.8 µM (≈ 2 µg/mL).
